Results on 8 molecules are retold here after ChEMBL document CHEMBL1649225, “Artemisone and artemiside control acute and reactivated toxoplasmosis in a murine model” (Antimicrob Agents Chemother, 2009).

The source made the active and inactive calls. The rule behind the calls is not given here.

Data set [1] can be described thus: Partition coefficient, log P of the compound. It counts as physicochemical. The following applies: octanol/water.
The next data set has as its system HFF. In words: Cytotoxicity against HFF. It counts as cell-based. The following applies: human.
Data set [2] concerns Toxoplasma gondii. In words: Antiparasitic activity against Toxoplasma gondii RH infected in human foreskin fibroblasts monolayer after 72 hrs by bacterial beta-galactosidase reporter gene assay. Format: functional, organism-based. The essentials: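 RH clone 2F expressing bacterial β-galactosidase, grown as tachyzoites in HFF monolayers in DMEM with 10% FBS. Compounds from DMSO stocks stored at −80°C in single-use aliquots. Tested at 0.010–1.0 μM for 72 h at 37°C. Medium then removed and β-galactosidase activity read at 570 nm.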
For orientation: Reporter assays use an easily measured gene product as a stand-in for the process of interest.

Data set [3] has as its system Toxoplasma gondii. In words: Antiparasitic activity against Toxoplasma gondii PRU-Luc-GFP type 2 infected in CD1 mouse acute toxoplasmosis model assessed as decrease in parasite burden at 10 mg/kg, sc administered once daily for 8 days measured after 25 days post-infection by luciferase reporter gene based assay. It counts as functional, organism-based. Details: dose 10 mg/kg. In short, it runs like this: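 Female CD1 mice, 8–10 weeks old, infected i.p. with 10⁶ PRU-Luc-GFP tachyzoites. Dosed s.c. at 10 mg/kg daily for 8 days. Imaged every 2 days over 25 days under mild isoflurane anesthesia after i.p. firefly luciferin D at […]. Output in relative light units as a relative index of infection severity. Four repeats, n = 3 or 4 per group; one representative experiment shown.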

Data set [4] deals with Toxoplasma gondii. In words: Antiparasitic activity against Toxoplasma gondii PRU-Luc-GFP type 2 infected in 400 mg/kg sulfadiazine-pretreated INFgamma-deficient C57BL/6 mouse reactivated toxoplasmosis model assessed as mouse survival at 10 mg/kg, sc at once daily for 8 days administered 2 days after sulfadiazine discontinuation. Format: functional. The essentials: (§1)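 Female IFN-γ−/− mice on C57BL/6 background, 8–10 weeks old, kept specific pathogen-free. Infected orally with 20 PRU-Luc-GFP tissue cysts taken from brains of chronically infected wild-type mice. Sulfadiazine in drinking water for 3 weeks from day 2. Compounds given s.c. at 10 mg/kg daily for 8 days, starting 2 days after sulfadiazine stopped. Survival monitored; three experiments combined, n = 3–5 per group.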

In data set [5] the test system is Toxoplasma gondii. In words: Antiparasitic activity against Toxoplasma gondii PRU-Luc-GFP type 2 infected in CD1 mouse acute toxoplasmosis model assessed as mouse survival at 10 mg/kg, sc administered once daily for 8 days measured after 25 days post-infection. It counts as functional. The following applies: PRU-Luc-GFP type 2, sc, route subcutaneous. The essentials:
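Female CD1 outbred mice, 8–10 weeks old, infected i.p. with 10⁶ PRU-Luc-GFP type II tachyzoites in 0.2 ml PBS. Compounds given s.c. at 10 mg/kg daily for 8 days. Survival followed for 25 days; three experiments combined, n = 3 or 4 per group.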

Data set [6] concerns Toxoplasma gondii. In words: Antiparasitic activity against Toxoplasma gondii PRU-Luc-GFP type 2 infected in 400 mg/kg sulfadiazine-pretreated INFgamma-deficient C57BL/6 mouse reactivated toxoplasmosis model assessed as mouse survival at 10 mg/kg, sc at once daily for 8 days administered 2 days after sulfadiazine discontinuation measured on day 18 post infection after compound withdrawal. Format: functional, organism-based. The essentials:
as §1

For data set [7], the system named is Toxoplasma gondii. In words: Antiparasitic activity against Toxoplasma gondii PRU-Luc-GFP type 2 infected in 400 mg/kg sulfadiazine-pretreated INFgamma-deficient C57BL/6 mouse reactivated toxoplasmosis model assessed as mouse survival at 10 mg/kg, sc at once daily for 8 days administered 2 days after sulfadiazine discontinuation measured on day 25 post infection after compound withdrawal. It counts as functional, organism-based. The essentials:
as §1

In data set [8] the test system is Toxoplasma gondii. In words: Antiparasitic activity against Toxoplasma gondii PRU-Luc-GFP type 2 infected in CD1 mouse acute toxoplasmosis model assessed as decrease in parasite-induced cyst formation in mouse brain at 10 mg/kg, sc administered once daily for 8 days measured after 25 days post-infection by luciferase reporter gene based assay. It counts as functional, organism-based. Also on record: dose 10 mg/kg. In short, it runs like this: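 Female CD1 mice, 8–10 weeks old, infected i.p. with 10⁶ PRU-Luc-GFP tachyzoites and dosed s.c. at 10 mg/kg daily for 8 days. At 25 days post-infection, brains were homogenized in 1.0 ml PBS, pH 7.2. Cysts counted by bright-field or phase-contrast microscopy at ×40 in four 20-μl aliquots and total cysts per brain estimated. Three experiments combined, n = 2 per group.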

Data set [9] in a line: Partition coefficient, log P of the compound at pH 2. The following applies: octanol/water. It counts as physicochemical.

As for `C[C@H]1[C@H](NS(N)(=O)=O)O[C@@H]2O[C@@]3(C)CC[C@H]4[C@H](C)CC[C@@H]1[C@@]24OO3`, the logP (as a rule, the decadic logarithm of the partition coefficient of the neutral form, usually between octanol and water) in data set [1] was 3.36. Further, the Activity result in the data set on HFF is “Non-toxic”. Moreover, in the data set with Toxoplasma gondii [2], the EC50 (commonly the midpoint of the concentration-response curve) is 158 nM and the 90% effect concentration (EC90) (in general, the concentration needed for an effect of 90%) turned out to be 235 nM.
The molecule `C[C@@H]1CC[C@H]2[C@@H](C)C(c3ccc(F)cc3)O[C@@H]3O[C@@]4(C)CC[C@@H]1[C@]32OO4` (some centres not stated) displayed a logP in [1] of 5.18. The Activity result in the data set on HFF is “Non-toxic”. In the data set with Toxoplasma gondii [2], this molecule came in with a 50% effective concentration (EC50) of 182 nM and an EC90 of 271 nM.
In data set [1], `C[C@H]1[C@H](N2CCN(Cc3ccccc3)CC2)O[C@@H]2O[C@@]3(C)CC[C@H]4[C@H](C)CC[C@@H]1[C@@]24OO3` displayed a logP of 5.62. Also, the Activity entry with HFF is listed as “Non-toxic”. In the data set with Toxoplasma gondii [2], this molecule had an EC50 of 213 nM and an EC90 of 339 nM.
On to `C[C@H]1[C@H](N2CCN(c3ncccn3)CC2)O[C@@H]2O[C@@]3(C)CC[C@H]4[C@H](C)CC[C@@H]1[C@@]24OO3`, for which, in [1], the logP is 4.78. Moreover, the Activity entry in the data set with HFF was “Non-toxic”. In addition, in the data set with Toxoplasma gondii [2], the EC50 came to 156 nM and the EC90 turned out to be 263 nM.
Molecule `C[C@H]1[C@H](N2CCS(=O)(=O)CC2)O[C@@H]2O[C@@]3(C)CC[C@H]4[C@H](C)CC[C@@H]1[C@@]24OO3` [ARTEMIFONE] showed a logP in data set [1] of 2.49. Besides, the Activity result in the data set with HFF was “Non-toxic”. In addition, the EC50 in the data set with Toxoplasma gondii [2] stood at 120 nM. In the data set on Toxoplasma gondii [2], the concentration for an effect of 90% (EC90) amounted to 176 nM. In addition, the outcome in the data set with Toxoplasma gondii [3] was Active. The Survival in the data set on Toxoplasma gondii [4] came to 60%. Moreover, the survival at 10 mg/kg with Toxoplasma gondii [5] stood at 50%. Moreover, the result in the data set on Toxoplasma gondii [6] and with Toxoplasma gondii [7] was inactive.
In data set [1], `C[C@H]1[C@H](N2CCSCC2)O[C@@H]2O[C@@]3(C)CC[C@H]4[C@H](C)CC[C@@H]1[C@@]24OO3` [ARTEMISIDE] displayed a logP of 4.97. Besides, the Activity entry in the data set with HFF was “Non-toxic”. For the same molecule, in the data set with Toxoplasma gondii [2], the EC50 turned out to be 108 nM. Further, it took 167 nM to reach the 90% level with Toxoplasma gondii [2] (EC90). The result in the data set on Toxoplasma gondii [3] and in the data set on Toxoplasma gondii [8] was Active. Besides, the Survival in the data set with Toxoplasma gondii [4] was 80%. Besides, the survival at 10 mg/kg in the data set on Toxoplasma gondii [5] stood at 60%. Moreover, the result in the data set with Toxoplasma gondii [6] and in the data set with Toxoplasma gondii [7] was inactive.
`C[C@@H]1CC[C@H]2[C@@H](C)C(=O)O[C@@H]3O[C@@]4(C)CC[C@@H]1[C@]32OO4` [ARTEMISININ] showed a logP in data set [1] of 2.94. The result in the data set with Toxoplasma gondii [3] and in the data set on Toxoplasma gondii [8] was inactive.
For the molecule `C[C@H]1[C@H](OC(=O)CCC(=O)O)O[C@@H]2O[C@@]3(C)CC[C@H]4[C@H](C)CC[C@@H]1[C@@]24OO3` [ARTESUNATE], in the data set on HFF, the Activity entry is recorded as “Non-toxic”. For the same molecule, in the data set on Toxoplasma gondii [2], the EC50 worked out at 213 nM and the EC90 came out at 368 nM. The logP in data set [9] turned out to be 2.77.
